Where “and” joins values, the source holds several entries; their conditions need not be identical. Identical values can stand only once. Calls of active or inactive are those of the source. No cut-off for these calls is given here.
Legend:
[1] = Retention time of the compound in 0 to 70% ACN/Water/0.1%TFA by RP-HPLC analysis; type: physicochemical; settings: buffer
[2] = Retention time of the compound in 50 to 100% ACN/Water/0.1%TFA by RP-HPLC analysis; type: physicochemical; settings: buffer
Method in brief: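 RP-HPLC run with a 50 to 100% ACN/water/0.1% TFA gradient over 25 min; retention times and isomer ratios taken from the reaction mixture.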

[3] = Retention time of the compound in 30 to 100% ACN/Water/0.1%TFA by RP-HPLC analysis; type: physicochemical; settings: buffer
Method in brief: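 Reverse-phase HPLC, 30 to 100% ACN/water/0.1% TFA gradient in 25 min; retention times and E/Z ratios determined on the reaction mixture.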

[4] = biological target: T1, Eukaryotic translation initiation factor 4E (Homo sapiens, UniProt P06730); experiment: Inhibition of eIF4E/eIF4G interaction in human CRL2813 cells assessed as reduction of eIF4E/eIF4G complex at 30 uM after 6 hrs by Western blotting analysis relative to control; type: cell-based
Method in brief: (§1)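 CRL-2813 melanoma cells incubated 6 h with 30 µM compound or DMSO vehicle, harvested, lysed by freeze-thaw; lysate bound to m7GTP-Sepharose 1 h at 4°C, beads washed, eluted with free m7GTP; retentate resolved by SDS-PAGE and immunoblotted for eIF4E, eIF4G (monoclonal) and 4E-BP1 (polyclonal). Blots quantified; mean of three independent pull-downs, error ±S.E.M.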

[5] = biological target: T1, Eukaryotic translation initiation factor 4E; experiment: Inhibition of eIF4E/eIF4G interaction in human CRL2813 cells assessed as increase in eIF4E/BP1 complex at 30 uM after 6 hrs by Western blotting analysis relative to control; type: cell-based; method in brief: as §1
[6] = biological target: T1, Eukaryotic translation initiation factor 4E; experiment: Binding affinity to human full length recombinant GST-tagged eIF4E expressed in Escherichia coli BL21(DE3) by intrinsic tryptophan fluorescence quenching method
[7] = Retention time of the compound in 0 to 100% ACN/Water/0.1%TFA by RP-HPLC analysis; type: physicochemical; settings: buffer
Method in brief: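 Reverse-phase HPLC, linear gradient 0 to 100% ACN/water/0.1% TFA over 25 min; isomer retention times and ratios measured in the reaction mixture.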

T1 sequence (P06730 whole entry): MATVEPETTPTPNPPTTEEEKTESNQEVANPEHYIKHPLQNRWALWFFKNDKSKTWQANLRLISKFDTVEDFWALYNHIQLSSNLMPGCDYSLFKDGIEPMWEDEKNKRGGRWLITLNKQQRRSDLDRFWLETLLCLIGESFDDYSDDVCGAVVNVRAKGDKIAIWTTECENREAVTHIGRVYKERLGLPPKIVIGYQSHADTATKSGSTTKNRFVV

Row | Compound | Retention_time [2] | further results
1 | O=C(O)/C(Cc1ccccc1[N+](=O)[O-])=N\Nc1nc(-c2ccc(C(=O)O)cc2)cs1 | – | Retention_time [1]: 16.77 min
2 | O=C(O)/C(Cc1ccc([N+](=O)[O-])cc1)=N/Nc1nc(-c2ccc(Cl)c(Cl)c2)cs1 | 8.16 min | –
3 | O=C(O)/C(Cc1ccc(Cl)c([N+](=O)[O-])c1)=N/Nc1nc(-c2ccc(Cl)c(Cl)c2)cs1 | 9.437 min | –
4 | Nc1ccc(C/C(=N\Nc2nc(-c3ccc(Cl)c(Cl)c3)cs2)C(=O)O)cc1[N+](=O)[O-] | – | Retention_time [3]: 12.3 min
5 | O=C(O)/C(Cc1ccccc1[N+](=O)[O-])=N/Nc1nc(-c2ccc(O)cc2)cs1 | – | Retention_time [1]: 16.48 min
6 | O=C(O)/C(Cc1ccc(F)cc1)=N/Nc1nc(-c2ccc(Cl)c(Cl)c2)cs1 | 7.47 min | –
7 | O=C(O)/C(Cc1ccccc1[N+](=O)[O-])=N\Nc1nc(-c2ccc(N3CCCC3)cc2)cs1 (mixture of isomers) | – | Retention_time [3]: 8.828 min
8 | O=C(O)/C(Cc1ccccc1)=N\Nc1nc(-c2ccc(Cl)c(Cl)c2)cs1 | 10.56 min | –
9 | O=C(O)/C(Cc1ccc(C(F)(F)F)cc1)=N/Nc1nc(-c2ccc(Cl)c(Cl)c2)cs1 | 10.59 min | –
10 | [N-]=[N+]=Nc1ccc(-c2csc(N/N=C(/Cc3ccccc3[N+](=O)[O-])C(=O)O)n2)cc1 | – | Retention_time [3]: 13.435 min
11 | O=C(O)/C(Cc1cccc([N+](=O)[O-])c1)=N/Nc1nc(-c2ccc(Cl)c(Cl)c2)cs1 | 7.19 min | –
12 | Nc1ccc(C/C(=N/Nc2nc(-c3ccc(Cl)c(Cl)c3)cs2)C(=O)O)cc1[N+](=O)[O-] | 15.08 min | inhibition [4]: Active; inhibition [5]: Active; Retention_time [3]: 15.09 min; Kd [6]: 5.01 µM
13 | O=C(O)/C(Cc1ccc(Cl)c([N+](=O)[O-])c1)=N\Nc1nc(-c2ccc(Cl)c(Cl)c2)cs1 | 9.449 min | –
14 | O=C(O)/C(Cc1ccc(O)c([N+](=O)[O-])c1)=N/Nc1nc(-c2ccc(Cl)c(Cl)c2)cs1 | 7.82 min | –
15 | O=C(O)/C(Cc1ccc(C(F)(F)F)cc1)=N\Nc1nc(-c2ccc(Cl)c(Cl)c2)cs1 | 10.53 min | –
16 | O=C(O)/C(Cc1ccc(Cl)cc1)=N\Nc1nc(-c2ccc(Cl)c(Cl)c2)cs1 | 10.09 min | –
17 | O=C(O)/C(Cc1ccc([N+](=O)[O-])cc1)=N\Nc1nc(-c2ccc(Cl)c(Cl)c2)cs1 | 8.01 min | –
18 | O=C(O)/C(Cc1ccccc1[N+](=O)[O-])=N\Nc1nc(-c2ccccc2)cs1 | – | Retention_time [1]: 12.958 min; Retention_time [7]: 16.98 min
19 | COc1ccc(C/C(=N/Nc2nc(-c3ccc(Cl)c(Cl)c3)cs2)C(=O)O)cc1[N+](=O)[O-] | 10.68 min | –
20 | O=C(O)/C(Cc1ccccc1[N+](=O)[O-])=N/Nc1nc(-c2ccc(C(=O)O)cc2)cs1 | – | Retention_time [1]: 14.54 min
21 | O=C(O)/C(Cc1ccccc1[N+](=O)[O-])=N/Nc1nc(-c2ccc(Br)cc2)cs1 | – | Retention_time [3]: 10 min

Row | Compound | Retention_time [2] | further results
22 | O=C(O)/C(Cc1ccc(C(=O)O)cc1)=N\Nc1nc(-c2ccc(Cl)c(Cl)c2)cs1 | 8.13 min | –
23 | O=C(O)/C(Cc1ccc(O)cc1)=N\Nc1nc(-c2ccc(Cl)c(Cl)c2)cs1 | 14.28 min | Retention_time [7]: 18.74 min
24 | O=C(O)/C(Cc1ccccc1)=N/Nc1nc(-c2ccc(Cl)c(Cl)c2)cs1 | 8.7 min | –
25 | O=C(O)/C(Cc1ccc(C(=O)O)cc1[N+](=O)[O-])=N\Nc1nc(-c2ccc(Cl)c(Cl)c2)cs1 | – | Retention time [3]: 12.5 min
26 | Nc1ccc(-c2csc(N/N=C(/Cc3ccccc3[N+](=O)[O-])C(=O)O)n2)cc1 | – | Retention_time [1]: 12.98 min
27 | O=C(O)/C(Cc1ccc(C(=O)O)cc1[N+](=O)[O-])=N/Nc1nc(-c2ccc(Cl)c(Cl)c2)cs1 | – | Retention_time [3]: 11.814 min
28 | O=C(O)/C(Cc1ccccc1[N+](=O)[O-])=N\Nc1nc(-c2ccc(O)cc2)cs1 | – | Retention_time [1]: 16.47 min; Kd [6]: 36.6 µM
29 | Nc1ccc(-c2csc(N/N=C(\Cc3ccccc3[N+](=O)[O-])C(=O)O)n2)cc1 | – | Retention_time [1]: 11.06 min
30 | O=C(O)/C(Cc1ccc(Br)cc1[N+](=O)[O-])=N/Nc1nc(-c2ccc(Cl)c(Cl)c2)cs1 | – | Retention_time [3]: 15.542 min
31 | O=C(O)/C(Cc1ccccc1[N+](=O)[O-])=N\Nc1nc(-c2ccc(Br)cc2)cs1 | – | Retention_time [3]: 12.48 min
32 | O=C(O)/C(Cc1ccc(O)c([N+](=O)[O-])c1)=N\Nc1nc(-c2ccc(Cl)c(Cl)c2)cs1 | 7.82 min | –
33 | O=C(O)/C(Cc1ccc(O)cc1)=N/Nc1nc(-c2ccc(Cl)c(Cl)c2)cs1 | 14.28 min | Retention_time [7]: 16.63 min
34 | [N-]=[N+]=Nc1ccc(-c2csc(N/N=C(\Cc3ccccc3[N+](=O)[O-])C(=O)O)n2)cc1 | – | Retention_time [3]: 11.722 min
35 | O=C(O)/C(Cc1ccccc1[N+](=O)[O-])=N/Nc1nc(-c2ccccc2)cs1 | – | Retention_time [1]: 15.796 min and 16.484 min; Retention_time [7]: 15.8 min
36 | O=C(O)/C(Cc1ccc(F)c([N+](=O)[O-])c1)=N/Nc1nc(-c2ccc(Cl)c(Cl)c2)cs1 | 15.54 min | –
37 | O=C(O)/C(Cc1ccc(F)cc1)=N\Nc1nc(-c2ccc(Cl)c(Cl)c2)cs1 | 7.92 min | –
38 | O=C(O)/C(Cc1cccc([N+](=O)[O-])c1)=N\Nc1nc(-c2ccc(Cl)c(Cl)c2)cs1 | 8.36 min | –
39 | COc1ccc(C/C(=N\Nc2nc(-c3ccc(Cl)c(Cl)c3)cs2)C(=O)O)cc1[N+](=O)[O-] | 8.007 min | –
40 | O=C(O)/C(Cc1ccc(C(=O)O)cc1)=N/Nc1nc(-c2ccc(Cl)c(Cl)c2)cs1 | 5.62 min | –
41 | Nc1ccc(C/C(=N/Nc2nc(-c3ccc(Cl)c(Cl)c3)cs2)C(=O)O)cc1 | – | Retention_time [3]: 5.328 min
42 | O=C(O)/C(Cc1ccc(F)c([N+](=O)[O-])c1)=N\Nc1nc(-c2ccc(Cl)c(Cl)c2)cs1 | 8.4 min | –

More lines, main results first:

Row | Retention_time [2] | Compound | further results
43 | 8.68 min | O=C(O)/C(Cc1ccccc1[N+](=O)[O-])=N/Nc1nc(-c2ccc(Cl)c(Cl)c2)cs1 | –
44 | 5.899 min | O=C(O)/C(Cc1ccccc1[N+](=O)[O-])=N\Nc1nc(-c2ccc3ccccc3c2)cs1 | –
45 | 11.636 min | O=C(O)/C(Cc1ccccc1[N+](=O)[O-])=N\Nc1nc(-c2ccc(C3CCCCC3)cc2)cs1 | –
46 | 7.27 min | O=C(O)/C(Cc1ccccc1[N+](=O)[O-])=N/Nc1nc(-c2ccc3ccccc3c2)cs1 | Retention_time [3]: 11.72 min
47 | 7.23 min | O=C(O)/C(Cc1ccccc1[N+](=O)[O-])=N\Nc1nc(-c2ccc(-c3ccccc3)cc2)cs1 | –
48 | 12.32 min | O=C(O)/C(Cc1ccccc1[N+](=O)[O-])=N\Nc1nc(-c2ccc(N3CCOCC3)cc2)cs1 | –
49 | 13.69 min | O=C(O)/C(Cc1ccccc1[N+](=O)[O-])=N\Nc1nc(-c2ccc(Cl)c(Cl)c2)cs1 | –
50 | 15.082 min | O=C(O)/C(Cc1ccccc1[N+](=O)[O-])=N/Nc1nc(-c2ccc(N3CCOCC3)cc2)cs1 | –
51 | 12.013 min | O=C(O)/C(Cc1ccccc1[N+](=O)[O-])=N/Nc1nc(-c2ccc(C3CCCCC3)cc2)cs1 | –

Reference: ChEMBL document CHEMBL3351917, “Structure-activity relationship study of 4EGI-1, small molecule eIF4E/eIF4G protein-protein interaction inhibitors” (Eur J Med Chem, 2014)
